Bounds are passed on as bounds.

In general, EC50 refers to the concentration giving half of the maximal effect. Read a low EC50 as a more potent agent. By IC50 is commonly meant the concentration that gives 50% inhibition. The low end stands for inhibition by little substance, the high end for a need for much substance.

In experiment [1] the target is T1, Sodium- and chloride-dependent glycine transporter 1 (Homo sapiens, UniProt P48067).
T1 sequence (P48067 whole entry): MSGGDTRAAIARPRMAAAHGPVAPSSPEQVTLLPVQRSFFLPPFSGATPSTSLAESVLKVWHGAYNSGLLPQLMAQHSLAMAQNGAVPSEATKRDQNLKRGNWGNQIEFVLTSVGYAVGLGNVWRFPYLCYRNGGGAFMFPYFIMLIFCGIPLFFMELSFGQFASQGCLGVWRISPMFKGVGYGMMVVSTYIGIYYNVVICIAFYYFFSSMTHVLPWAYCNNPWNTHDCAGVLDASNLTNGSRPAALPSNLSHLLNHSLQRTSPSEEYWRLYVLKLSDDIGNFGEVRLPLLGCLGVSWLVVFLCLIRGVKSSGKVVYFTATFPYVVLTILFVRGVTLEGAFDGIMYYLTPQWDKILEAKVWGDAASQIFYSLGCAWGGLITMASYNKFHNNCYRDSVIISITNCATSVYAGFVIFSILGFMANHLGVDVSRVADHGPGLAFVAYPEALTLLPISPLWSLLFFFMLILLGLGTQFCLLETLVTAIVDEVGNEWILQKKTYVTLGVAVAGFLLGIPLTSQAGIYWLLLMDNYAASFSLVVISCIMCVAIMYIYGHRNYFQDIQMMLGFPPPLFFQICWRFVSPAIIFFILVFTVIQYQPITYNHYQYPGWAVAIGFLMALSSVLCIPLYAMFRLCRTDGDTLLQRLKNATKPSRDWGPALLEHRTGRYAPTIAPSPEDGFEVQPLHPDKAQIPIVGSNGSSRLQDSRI
Briefly: Inhibition of [3H]glycine uptake at GlyT1.

The target in experiment [2] is T2, Sodium- and chloride-dependent glycine transporter 2 (Homo sapiens, UniProt Q9Y345).
T2 sequence (Q9Y345 whole entry): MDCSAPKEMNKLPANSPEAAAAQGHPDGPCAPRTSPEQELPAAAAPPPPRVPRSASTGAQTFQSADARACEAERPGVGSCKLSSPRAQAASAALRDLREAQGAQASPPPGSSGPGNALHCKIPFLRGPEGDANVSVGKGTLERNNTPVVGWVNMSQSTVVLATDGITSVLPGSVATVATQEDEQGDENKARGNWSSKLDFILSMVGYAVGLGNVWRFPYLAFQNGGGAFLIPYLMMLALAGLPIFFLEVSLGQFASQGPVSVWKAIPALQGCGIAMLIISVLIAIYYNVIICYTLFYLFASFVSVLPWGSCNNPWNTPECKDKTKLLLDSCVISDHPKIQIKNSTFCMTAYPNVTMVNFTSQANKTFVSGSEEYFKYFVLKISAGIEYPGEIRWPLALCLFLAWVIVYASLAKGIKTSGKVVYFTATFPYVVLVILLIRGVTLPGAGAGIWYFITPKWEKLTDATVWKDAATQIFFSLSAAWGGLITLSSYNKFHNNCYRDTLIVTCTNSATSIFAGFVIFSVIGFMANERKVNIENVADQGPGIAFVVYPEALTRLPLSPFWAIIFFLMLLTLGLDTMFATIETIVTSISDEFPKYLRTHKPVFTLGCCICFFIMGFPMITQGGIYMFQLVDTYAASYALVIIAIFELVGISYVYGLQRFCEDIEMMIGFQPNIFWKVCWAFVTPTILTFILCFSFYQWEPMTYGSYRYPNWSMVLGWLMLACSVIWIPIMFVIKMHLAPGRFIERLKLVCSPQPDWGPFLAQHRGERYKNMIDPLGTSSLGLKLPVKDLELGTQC
Kind of experiment: Inhibition of [3H]glycine uptake at GlyT2.

The next experiment concerns the target Nociceptin receptor (Homo sapiens, UniProt P41146). Briefly: Displacement of [3H]NOP from human NOP receptor expressed in HEK293 cells. In kind it is cell-based. Put shortly: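 Radioligand binding using membranes from HEK293 cells stably (permanently) transfected with human NOP receptor; displacement of [3H]-NOP measured.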
For orientation: Displacement assays read how much labelled ligand stays bound in the presence of the test substance.

Nociceptin receptor, sequence (P41146 whole entry): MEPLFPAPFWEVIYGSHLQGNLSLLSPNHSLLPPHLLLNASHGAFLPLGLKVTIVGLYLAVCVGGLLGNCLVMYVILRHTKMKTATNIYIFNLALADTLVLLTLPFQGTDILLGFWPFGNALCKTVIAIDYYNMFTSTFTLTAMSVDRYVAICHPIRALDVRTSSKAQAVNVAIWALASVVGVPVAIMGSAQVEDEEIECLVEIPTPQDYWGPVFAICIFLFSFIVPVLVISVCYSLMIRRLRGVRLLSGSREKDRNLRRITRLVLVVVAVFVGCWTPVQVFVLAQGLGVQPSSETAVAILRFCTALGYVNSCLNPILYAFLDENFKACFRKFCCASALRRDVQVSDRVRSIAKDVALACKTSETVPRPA

`O=C1NC[C@H](c2ccccc2)C12CCN([C@@H]1CCCC[C@@H]1c1ccccc1)CC2`: in experiment [1], the EC50 is 2880 nM.

In the case of `O=C1NC[C@H](c2ccc(F)cc2)C12CCN([C@H]1CCCC[C@H]1c1ccc(F)cc1)CC2`, the EC50 in experiment [1] was 1300 nM; in experiment [2] it was 8.36 µM.

Take `COc1ccc(C2CNC(=O)C23CCN(C2CCCCC2c2ccc(F)cc2)CC3)cc1` (stereo unspecified): the EC50 in experiment [1] worked out at 113 nM.

For `O=C1NCC(c2ccccc2)C12CCN(C1CCCCC1c1ccccc1)CC2` (stereo unspecified), the EC50 in experiment [1] turned out to be 232 nM; in experiment [2] it was 25 µM. At Nociceptin receptor, this molecule returned an IC50 greater than 10 µM.

With `O=C1NC[C@H](c2ccc(F)cc2)C12CCN([C@@H]1CCCC[C@@H]1c1ccc(F)cc1)CC2`, the concentration giving a half-maximal response (EC50) in experiment [1] worked out at 36 nM; in experiment [2], 39.9 µM. On Nociceptin receptor, this molecule gave an IC50 greater than 10 µM.

As for `O=C1NC[C@@H](c2ccccc2)C12CCN([C@H]1CCCC[C@H]1c1ccccc1)CC2`, the EC50 stood at 246 nM in experiment [1] and 39.6 µM in experiment [2]. At Nociceptin receptor, this molecule displayed an IC50 greater than 10 µM.

In the case of `O=C1NC[C@@H](c2ccc(F)cc2)C12CCN([C@@H]1CCCC[C@@H]1c1ccc(F)cc1)CC2`, the EC50 amounted to 43 nM in experiment [1] and 16.7 µM in experiment [2]. The same molecule displayed an IC50 on Nociceptin receptor greater than 10 µM.

For the molecule `O=C1NC[C@@H](c2ccccc2)C12CCN([C@@H]1CCCC[C@@H]1c1ccccc1)CC2`, the EC50 in experiment [1] was found to be 2830 nM.

Turning to `O=C1NC[C@H](c2ccccc2)C12CCN([C@H]1CCCC[C@H]1c1ccccc1)CC2`, in experiment [1], the EC50 was determined as 61 nM. The IC50 on Nociceptin receptor is greater than 10 µM.

For the molecule `O=C1NC[C@@H](c2ccc(F)cc2)C12CCN([C@H]1CCCC[C@H]1c1ccc(F)cc1)CC2`, the EC50 in experiment [1] is 1060 nM; in experiment [2], greater than 30 µM.

Take `O=C1NCC(c2ccc(F)cc2)C12CCN(C1CCCCC1c1ccc(C(F)(F)F)cc1)CC2` (single isomer, unassigned; diastereomer 1): in experiment [1], the EC50 amounted to 2330 nM.

`O=C1NCC(c2ccc(Cl)c(Cl)c2)C12CCN(C1CCCCC1c1ccc(F)cc1)CC2` (single isomer, unassigned; diastereomer 1): a half-maximal effect in experiment [1] (EC50) was put at 270 nM.

Molecule `O=C1NCC(c2ccccc2)C12CCN(C1CCCCC1c1ccc(F)cc1)CC2` (single isomer, unassigned; diastereomer 1) had an EC50 in experiment [1] of 167 nM.

`COc1ccc(C2CNC(=O)C23CCN(C2CCCCC2c2ccc(C)cc2)CC3)cc1` (single isomer, unassigned; diastereomer 1) displayed an EC50 in experiment [1] of 1130 nM.

Turning to `O=C1NCC(c2ccc(F)cc2)C12CCN(C1CCCCC1c1ccc(C(F)(F)F)cc1)CC2` (single isomer, unassigned; diastereomer 2), a half-maximal effect in experiment [1] (EC50) was put at 953 nM.

On to `O=C1NCC(c2ccc(Cl)c(Cl)c2)C12CCN(C1CCCCC1c1ccc(F)cc1)CC2` (single isomer, unassigned; diastereomer 2), for which the EC50 in experiment [1] was found to be 2190 nM.

In experiment [1], `O=C1NCC(c2ccccc2)C12CCN(C1CCCCC1c1ccc(F)cc1)CC2` (single isomer, unassigned; diastereomer 2) had an EC50 of 48 nM.

For `COc1ccc(C2CNC(=O)C23CCN(C2CCCCC2c2ccc(C)cc2)CC3)cc1` (single isomer, unassigned; diastereomer 2), the EC50 in experiment [1] was found to be 16600 nM.

`O=C1NCC(c2ccc(F)cc2)C12CCN(C1CCCCC1c1ccc(C(F)(F)F)cc1)CC2` (single isomer, unassigned; diastereomer 3) displayed an EC50 in experiment [1] of 129 nM.

On to `O=C1NCC(c2ccc(F)cc2)C12CCN(C1CCCCC1c1ccc(C(F)(F)F)cc1)CC2` (stereo in doubt), for which the EC50 in experiment [1] is 91 nM.
